MC4R antag cAMP – MC4R antagonists of cAMP signaling, primary screen, cell-based, TR-FRET, antagonist arm of biased-ligand search. Melanocortin receptor 4 (Homo sapiens), P32245. MC4R-expressing cells, MTII-stimulated cAMP, LANCE TR-FRET. inhibition, % at 6.5 µM. actives 0.48% (n = 360,000). AID 540295, 2011;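 active = inhibition above its plate's cutoff, the mean of tested wells on that plate plus 3 SD, cut at about 29% in these data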;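 note: 0% = Melanotan II alone and 100% = Melanotan II plus saturating MCL0020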
Target sequence (P32245 whole entry, looked up): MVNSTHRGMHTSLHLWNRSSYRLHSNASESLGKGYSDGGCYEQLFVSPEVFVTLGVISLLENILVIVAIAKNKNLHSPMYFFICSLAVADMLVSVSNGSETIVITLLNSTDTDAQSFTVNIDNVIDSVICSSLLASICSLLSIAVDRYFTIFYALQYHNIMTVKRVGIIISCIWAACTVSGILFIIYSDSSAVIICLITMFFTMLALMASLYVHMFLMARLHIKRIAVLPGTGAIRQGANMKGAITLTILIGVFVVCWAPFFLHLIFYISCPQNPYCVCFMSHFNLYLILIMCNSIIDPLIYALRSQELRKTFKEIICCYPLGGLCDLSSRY
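system = U2OS cells with stable human MC4R expression | also added = Melanotan II challenge after compound preincubation | dosing = one concentration, 6.5 µM nominal | incubation = compound 30 min, challenge 1 h, detection 1 h | measured by = TR-FRET with Eu-cAMP and labeled anti-cAMP, 671 nm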
EBI2 block – EBI2 receptor antagonists, beta-arrestin recruitment, primary screen, cell-based, luminescence, 7a,25-OHC stimulation, uHTS. 7a,25-OHC stimulated. inhibition, % at 5 µM. actives 0.81% (n = 360,000). AID 651636, 2012; in the data active = inhibition above about 38%;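 note: enzyme fragment complementation signal reports receptor beta-arrestin coupling in cells; 0% = agonist plus DMSO wells and 100% = wells without agonist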
MC4R barr agon – MC4R agonists recruiting beta-arrestin, primary screen, cell-based, luminescence, agonist arm of biased-ligand search; Melanocortin receptor 4 (Homo sapiens), P32245; U2OS MC4R beta-arrestin complementation; percent of melanotan II response, DMSO zero; activation, % at 8.9 µM; actives 0.98% (n = 360,000);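 active = activation above a per-plate cutoff, the mean activation of sample wells on that plate plus 3 SD, cut at about 8% in these data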
m5-HT2A agonist – mouse Htr2a agonists via beta-arrestin recruitment, primary screen, cell-based, luminescence | 5-hydroxytryptamine receptor 2A (Mus musculus), P35363 | CHO-K1 mHTR2A beta-arrestin complementation; percent of 30 µM serotonin response | activation, % at 7.6 µM | actives 0.66% (n = 360,000) | AID 624169, 2012;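 active = activation above a run cutoff, the mean activation of all tested compounds plus 3 SD, cut at about 14% in these data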;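 note: 0% = plate median of compound wells and 100% = 30 µM serotonin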
EBI2 conf – EBI2 antagonist hit retest, beta-arrestin, confirmation, cell-based, single concentration, luminescence, 7a,25-OHC stimulation; 7a,25-OHC antagonism; inhibition, % at 5 µM; shares compounds with EBI2 block; actives 29% (n = 2,400);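 active = inhibition of at least 50%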
EBI2 ag – EBI2 agonist activity of antagonist hits, confirmation, counter-screen for EBI2 antagonist project, cell-based, single concentration, agonist mode, luminescence. shares compounds with EBI2 block. EBI2-expressing cells, 60 min; 0% vehicle, 100% 7α,25-dihydroxycholesterol control. activation, % at 5 µM. 2,400 tested, under 10 active. AID 652000, 2013;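 active = activation of at least 50%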
bGal counter – E. coli beta-galactosidase enzyme inhibition, confirmation, counter-screen for EBI2 antagonist project, biochemical, luminescence, single concentration | actives 1% (n = 2,400) | inhibition, % at 5 µM | purified beta-galactosidase, luminescent Galacton Star, 15 min | AID 652176, 2013 | shares compounds with EBI2 block;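 active = replicate-average signal at least 3 plate SD below neutral wells, shown as high inhibition, flagging enzyme-inhibiting false positives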;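 note: 0% = DMSO wells with enzyme and 100% = wells lacking enzyme; higher means stronger loss of beta-gal luminescence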
* = called active by the depositor; . = no result shown. A selection: hits, their analogues and other compounds. The true share with any hit is near 2.8%.

SMILES | MC4R antag cAMP | EBI2 block | MC4R barr agon | m5-HT2A agonist | EBI2 conf | EBI2 ag | bGal counter
CCCCNC(=O)c1nc(-c2cccnc2)oc1-c1ccc(OC(F)(F)F)cc1 | . | 27 | . | 1 | . | . | .
COc1ccccc1N1CCN(C(=O)c2cc(-c3ccc(C)cc3)on2)CC1 | 6 | 64* | 2 | 2 | 44 | 0 | 1
Cc1ccsc1C(=O)OCC(=O)Nc1ccc(Cl)cc1C(F)(F)F | 16 | 4 | 1 | 1 | . | . | .
COc1ccc(N(CC(=O)NCCSc2ccccc2)S(=O)(=O)c2ccccc2)cc1OC | 0 | 48* | 0 | -3 | 27 | 1 | 0
CCCc1cc(C(=O)N2CCCC(N3CCN(c4ccccc4F)CC3)C2)n(C)n1 (configuration not stated) | 5 | -6 | 0 | -2 | . | . | .
O=C(/C=C/c1ccccc1)N1CCC(Cc2ccccc2)CC1 | 3 | 90* | 1 | -4 | 77* | -1 | -20
COc1cc2nc(SCc3ccc(Cl)cc3Cl)n(Cc3cccs3)c(=N)c2cc1OC | 1 | 43* | -1 | 0 | 30 | 1 | 1
O=C(CN1CCN(S(=O)(=O)c2ccc(Br)cc2)CC1)N/N=C/c1ccc(Br)s1 | -5 | 65* | 9.0* | 12 | 44 | -1 | -10
COc1ccc(OCc2nnc(SCC(=O)N3c4ccccc4Sc4ccc(Cl)cc43)o2)cc1 | 4 | 66* | -2 | 2 | 54* | 1 | -1
Cc1ccc(OCC(=O)Nc2ccc(N3CCN(C(=O)c4ccc(C)cc4)CC3)cc2)cc1 | 11 | 57* | 4 | 2 | 15 | 1 | 0
O=S1(=O)CC(N2CCCCC2)CN1Cc1cn(Cc2ccc(Cl)cc2)nn1 (configuration not stated) | . | -5 | . | 2 | . | . | .
CCCCNC(=O)C(NC(=O)Cc1cc(OC)cc(OC)c1)C(=O)c1ccccc1 (configuration not stated) | . | -7 | . | 0 | . | . | .
COc1cc2c(cc1OC)CN(C(=O)c1cccc(S(=O)(=O)N3CCc4ccccc43)c1)CC2 | 5 | 6 | -1 | 3 | . | . | .
COc1ccc(S(=O)(=O)N2CCN(C(=O)c3cc(-c4ccc(Br)cc4)n[nH]3)CC2)cc1OC | 19 | 72* | -1 | 2 | 45 | 2 | 4
Cc1ccc(C(C)C)c(OCC(=O)N2CCN(c3ncccn3)CC2)c1 | 2 | 48* | -3 | 0 | 44 | 0 | 0
COc1cccc(/C=C/C(=O)N2CCN(S(=O)(=O)c3ccccc3)CC2)c1OC | 15 | 45* | -1 | -4 | 20 | 0 | 3
Cc1ccc(SCc2ccc(C(=O)N3CCCC3)cc2)cc1 | 1 | 3 | -2 | -4 | . | . | .
CS(=O)(=O)c1ccc(Cl)c(NC(=O)COC(=O)CNC(=O)c2ccc3ccccc3c2)c1 | 13 | 7 | -1 | -1 | . | . | .
CCOc1ccc(CCNC(=O)c2ccc(CS(=O)Cc3ccc(Cl)cc3)o2)cc1 (configuration not stated) | 1 | 46* | -2 | -1 | 28 | 1 | 2
O=c1[nH]c(CN2CCN(S(=O)(=O)/C=C/c3ccccc3)CC2)nc2ccccc12 | 1 | 46* | -1 | 4 | 22 | -2 | -10
COc1ccccc1N1CCN(S(=O)(=O)c2ccc3nc(-c4ccccc4)[nH]c3c2)CC1 | -1 | 53* | 1 | -2 | 32 | 1 | 5
O=C(Cn1nnc2c(sc3nc4c(c(-c5ccccc5)c32)CCC4)c1=O)c1ccccc1 | 4 | 29* | 1 | -1 | 0 | 1 | 4
Cc1ccc(OCCNC(=O)c2cc(C(=O)NCCOc3ccc(C)cc3)cc([N+](=O)[O-])c2)cc1 | 14 | 47* | -3 | -5 | 30 | -1 | -20
Cc1cccc(C2=NNC(=O)C(c3ccc(Cl)cc3)C2)c1 (configuration not stated) | 9 | 24 | 0 | 2 | . | . | .
CN(C)C1CN(Cc2cn(Cc3ccc(Cl)cc3)nn2)S(=O)(=O)C1 (configuration not stated) | . | -4 | . | 2 | . | . | .
SMILES | MC4R antag cAMP | EBI2 block | MC4R barr agon | m5-HT2A agonist | EBI2 conf | EBI2 ag | bGal counter
Cc1nn(-c2ccccc2)c(Cl)c1/C=N/NC(=O)c1ccncc1 | 1 | -3 | 1 | 4 | . | . | .
CCCc1cc(C(=O)N2CCN(c3ccccc3C)CC2)cs1 | 0 | 63* | 1 | -4 | 44 | 0 | 4
COc1cc(CN2C[C@@H](CO)O[C@@H](n3cnc4c(NCc5ccncc5)ncnc43)C2)cc(OC)c1OC | 1 | -10 | -2 | 2 | . | . | .
CCOc1ccc(N=Cc2ccc3ccccc3c2)cc1 | 3 | -1 | -1 | 4 | . | . | .
COc1ccc(N2C(=O)C3CC(C)=C(C)CC3C2=O)c(OC)c1 (configuration not stated) | 2 | -2 | 2 | 1 | . | . | .
OC(c1ccccc1)(c1ccccc1)c1ncc[nH]1 | 9 | -6 | 0 | 2 | . | . | .
CC12CCC(=O)C=C1CCC1C2C(O)CC2(C)C1CCC2(O)C(=O)COC(=O)CCC1CCCC1 (configuration not stated) | -6 | -5 | 2 | -5 | . | . | .
O=c1[nH]c(CN2CCN(S(=O)(=O)/C=C/c3ccccc3)CC2)nc2cc(Cl)ccc12 | 0 | 71* | 0 | 4 | 41 | -2 | -12
COC(=O)c1cc(=O)n(CCc2ccc(OC)c(OC)c2)c(=Nc2ccc(F)c(Cl)c2)s1 | 13 | 63* | 2 | 7 | 62* | -1 | -8
COc1cc(-c2nc3ccc(C)cn3c2NCc2ccccc2)ccc1SC1CCCCC1 | 5 | 72* | -3 | -2 | 55* | 2 | -1
COc1cc(C(=O)N2CCN(c3ccccc3)CC2)c2ccccc2n1 | -21 | 0 | -2 | -6 | . | . | .
CCc1nc2ccc(C(=O)N(C)Cc3ccco3)cn2c1N(C)CCCc1ccccc1 | 9 | 6 | 6 | -6 | . | . | .
CC(O)(c1cccc(F)c1)c1nc(-c2cnc3ccccc3c2)cs1 (configuration not stated) | 3 | 8 | 2 | 1 | . | . | .
OC(c1ccccc1)c1nc(-c2cc(F)cc(F)c2)cs1 (configuration not stated) | 4 | 10 | 3 | 1 | . | . | .

Compound activity deposited in PubChem by several laboratories.
